Results from ChEMBL document CHEMBL2331405, “Benzanilide-Biphenyl Replacement: A Bioisosteric Approach to Quinoline Carboxamide-Type ABCG2 Modulators” (ACS Med Chem Lett, 2013).

Tests used:
[1] = Half life in NMRI nu/nu mouse plasma at 3 mM by RP-HPLC analysis; assay type: ADME, cell-free
[2] = target: T1, ABCG2 (Homo sapiens, UniProt Q9UNQ0); assay: Inhibition of ABCG2 in human MCF7/Topo cells at 70 to 100 uM after 2 hrs by Hoechst 33342 microplate assay relative to 10 uM fumitremorgin; assay type: cell-based; conditions: probe Hoechst 33342, read-out: Imax
T1 sequence (Q9UNQ0 whole entry): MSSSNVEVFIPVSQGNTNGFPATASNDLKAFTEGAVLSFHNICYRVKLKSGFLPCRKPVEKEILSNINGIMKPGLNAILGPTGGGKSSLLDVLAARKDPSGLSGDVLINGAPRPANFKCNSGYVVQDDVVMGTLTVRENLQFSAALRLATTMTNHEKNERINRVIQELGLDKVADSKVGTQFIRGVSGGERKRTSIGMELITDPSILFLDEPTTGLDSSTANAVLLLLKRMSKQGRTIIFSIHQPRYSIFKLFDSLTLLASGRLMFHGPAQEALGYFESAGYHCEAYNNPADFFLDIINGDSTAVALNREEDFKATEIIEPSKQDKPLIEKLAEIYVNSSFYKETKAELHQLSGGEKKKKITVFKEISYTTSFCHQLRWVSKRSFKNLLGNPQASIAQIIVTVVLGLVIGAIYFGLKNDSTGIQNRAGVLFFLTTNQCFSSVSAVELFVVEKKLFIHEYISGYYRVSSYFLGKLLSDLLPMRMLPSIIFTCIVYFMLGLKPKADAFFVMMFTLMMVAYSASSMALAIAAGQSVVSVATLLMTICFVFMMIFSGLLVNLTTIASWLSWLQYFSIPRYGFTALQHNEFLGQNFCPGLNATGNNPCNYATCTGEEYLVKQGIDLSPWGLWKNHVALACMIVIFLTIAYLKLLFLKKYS

[3] = target: T2, Broad substrate specificity ATP-binding cassette transporter ABCG2 (Homo sapiens, UniProt Q9UNQ0); assay: Inhibition of ABCG2 in human MCF7/Topo cells after 2 hrs by Hoechst 33342 microplate assay; assay type: cell-based; conditions: for inhibition (INH): human, mcf7/topo, 2 h
T2 sequence (Q9UNQ0 whole entry): T1 sequence (Q9UNQ0 whole entry)

[4] = target: T3, ATP-dependent translocase ABCB1 (Homo sapiens, UniProt P08183); assay: Inhibition of ABCB1 in human KBV1 cells after 10 mins by Calcein-AM microplate assay; assay type: cell-based
[5] = target: ABCB1 (Homo sapiens, UniProt P08183); assay: Inhibition of ABCB1 in human KBV1 cells after 10 mins by Calcein-AM microplate assay relative to 1 uM tariquidar; assay type: cell-based; conditions: probe calcein-AM
How it was run: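 Microplate calcein-AM assay in ABCB1-overexpressing Kb-V1 cells. Maximal inhibition is expressed as a percentage of the maximal response to tariquidar at 1 μM. Means ± SEM come from two to three independent experiments, each run in triplicate.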

[6] = target: T3, ATP-dependent translocase ABCB1; assay: Inhibition of ABCB1 in human KBV1 cells up to 100 uM after 10 mins by Calcein-AM microplate assay; assay type: cell-based; conditions: kbv1, 10 min
How it was run: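 Microplate calcein-AM efflux assay in ABCB1-overexpressing Kb-V1 cells. Values are means ± SEM from two to three independent experiments, each run in triplicate.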

[7] = tested on: Plasma; assay: Stability in NMRI nu/nu mouse plasma at 3 mM measured within 30 mins by RP-HPLC analysis; assay type: ADME, cell-free; conditions: 0.5 h, 3000 µM
[8] = target: T1, ABCG2; assay: Ratio of compound IC50 to elacridar IC50 for ABCG2 in human MCF7/Topo cells after 2 hrs by Hoechst 33342 microplate assay; assay type: cell-based; conditions: probe Hoechst 33342, read-out: Ratio IC50

Sequence of ABCB1 (P08183 whole entry): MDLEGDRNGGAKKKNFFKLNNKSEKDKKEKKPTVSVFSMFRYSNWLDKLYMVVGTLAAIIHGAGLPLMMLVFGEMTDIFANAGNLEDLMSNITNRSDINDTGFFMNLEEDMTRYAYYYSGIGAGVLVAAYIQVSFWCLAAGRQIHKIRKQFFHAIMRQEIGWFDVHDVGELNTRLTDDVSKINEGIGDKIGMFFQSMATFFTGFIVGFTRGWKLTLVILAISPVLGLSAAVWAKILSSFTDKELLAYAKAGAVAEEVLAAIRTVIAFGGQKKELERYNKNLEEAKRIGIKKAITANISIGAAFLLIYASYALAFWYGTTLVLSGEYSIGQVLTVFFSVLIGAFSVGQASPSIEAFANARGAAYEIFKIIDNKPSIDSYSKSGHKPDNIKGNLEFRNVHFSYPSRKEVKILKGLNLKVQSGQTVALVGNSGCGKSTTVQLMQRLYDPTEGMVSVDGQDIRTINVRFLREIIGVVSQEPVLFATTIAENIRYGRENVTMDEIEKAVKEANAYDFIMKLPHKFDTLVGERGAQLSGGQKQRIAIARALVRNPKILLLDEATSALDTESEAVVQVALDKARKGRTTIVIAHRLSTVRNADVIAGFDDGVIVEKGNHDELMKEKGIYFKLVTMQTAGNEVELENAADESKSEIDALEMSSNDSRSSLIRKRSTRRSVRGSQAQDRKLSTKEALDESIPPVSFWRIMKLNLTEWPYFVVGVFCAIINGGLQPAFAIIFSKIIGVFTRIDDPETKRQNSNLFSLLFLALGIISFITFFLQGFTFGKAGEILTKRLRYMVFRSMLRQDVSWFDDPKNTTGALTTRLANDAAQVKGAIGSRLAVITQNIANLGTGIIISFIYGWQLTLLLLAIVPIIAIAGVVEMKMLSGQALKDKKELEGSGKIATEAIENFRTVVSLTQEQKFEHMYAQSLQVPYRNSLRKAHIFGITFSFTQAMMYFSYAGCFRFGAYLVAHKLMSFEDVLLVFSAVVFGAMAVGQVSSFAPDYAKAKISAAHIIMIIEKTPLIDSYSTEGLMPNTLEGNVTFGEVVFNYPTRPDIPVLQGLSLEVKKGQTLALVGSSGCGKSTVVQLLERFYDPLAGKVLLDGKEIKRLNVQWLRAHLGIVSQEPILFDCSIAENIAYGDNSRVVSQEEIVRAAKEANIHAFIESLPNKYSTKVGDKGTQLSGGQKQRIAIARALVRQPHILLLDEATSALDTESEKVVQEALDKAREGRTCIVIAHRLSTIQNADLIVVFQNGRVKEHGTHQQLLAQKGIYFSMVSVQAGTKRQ
T3 sequence (P08183 whole entry): as above

For `COC(=O)c1ccc(-c2ccc(CN3CCc4cc(OC)c(OC)cc4C3)cc2)cc1NC(=O)c1ccc2ncccc2c1`, the half-life at 3000 µM [1] was 24 h, the Emax at 2 h [2] was 92% and the IC50 [3] was 1.54 µM. The IC50 [4] was 10.9 µM.
With `COc1cc2c(cc1OC)CN(CCc1ccc(NC(=O)c3cccc4c(=O)c5cccc(OC)c5[nH]c34)cc1)CC2` the Emax at 2 h [2] was 63%.
`COCCOCCOCCOc1cc2c(cc1OC)CCN(Cc1ccc(-c3ccc(C(=O)OC)c(NC(=O)c4ccc5ccccc5n4)c3)cc1)C2` gave a half-life at 3000 µM [1] of 24 h, an Emax at 2 h [2] of 109% and an IC50 [3] of 0.591 µM. For the same compound, the “inhibition (INH)” value [3] was “Dose-dependent effect”, the inhibition at 10 min [5] was 20% and the IC50 [4] was 1.23 µM.
For `COCCOCCOCCOc1cc2c(cc1OCCOCCOCCOC)CN(Cc1ccc(-c3ccc(C(=O)OC)c(NC(=O)c4ccc5ccccc5n4)c3)cc1)CC2`, the half-life at 3000 µM [1] was 24 h, the Emax at 2 h [2] was 103% and the IC50 [3] was 0.839 µM. The “inhibition (INH)” value [6] was “Not Active”.
With `COCCOCCOCCOc1cc2c(cc1OC)CCN(CCc1ccc(NC(=O)c3ccc(C(=O)OC)c(NC(=O)c4ccc5ccccc5n4)c3)cc1)C2` the half-life at 3000 µM [1] was 0.167 h and the Stability [7] was “Unstable”.
`COC(=O)c1ccc(-c2ccc(CCN3CCc4ccccc4C3)cc2)cc1NC(=O)c1ccc2ccccc2n1` showed a half-life at 3000 µM [1] of 24 h, an Emax at 2 h [2] of 90% and an IC50 [3] of 1.1 µM. For the same compound, the “inhibition (INH)” value [6] was “Not Active”.
For `COc1cc2c(cc1OC)CN(CCc1ccc(NC(=O)c3cc(OC)c(OC)cc3NC(=O)c3cnc4ccccc4c3)cc1)CC2`, the selectivity ratio at 2 h [8] was 4, the Emax at 2 h [2] was 69% and the “inhibition (INH)” value [3] was “Dose-dependent effect”.
Work on `COC(=O)c1ccc(-c2ccc(CN3CCc4cc(OC)c(OC)cc4C3)cc2)cc1NC(=O)c1ccc2ccccc2n1` yielded a half-life at 3000 µM [1] of 24 h, an Emax at 2 h [2] of 87% and an IC50 [3] of 0.943 µM. The “inhibition (INH)” value [6] was “Not Active”.
Work on `COC(=O)c1ccc(-c2ccc(CN3CCc4ccccc4C3)cc2)cc1NC(=O)c1ccc2ccccc2n1` yielded a half-life at 3000 µM [1] of 24 h, an Emax at 2 h [2] of 85% and an IC50 [3] of 1.46 µM. The “inhibition (INH)” value [6] was “Not Active”.
In the case of `COc1ccc2c3c([nH]c2c1)[C@H](CC(C)C)N1C(=O)[C@H](CCC(=O)OC(C)(C)C)NC(=O)[C@@H]1C3`, the “inhibition (INH)” value [6] is reported as “Not Active”.
For `COC(=O)c1ccc(C(=O)Nc2ccc(CCN3CCc4cc(OC)c(OC)cc4C3)cc2)cc1NC(=O)c1ccc2ccccc2n1`, the half-life at 3000 µM [1] was 0.167 h, the Stability [7] was “Unstable” and the Emax at 2 h [2] was 63%. For the same compound, the IC50 [3] was 0.065 µM and the “inhibition (INH)” value [3] was “Dose-dependent effect”.
`COCCOCCOCCOc1cc2c(cc1OCCOCCOCCOC)CN(CCc1ccc(-c3ccc(C(=O)OC)c(NC(=O)c4ccc5ccccc5n4)c3)cc1)CC2` gave a half-life at 3000 µM [1] of 24 h, an Emax at 2 h [2] of 112% and an IC50 [3] of 0.544 µM. The “inhibition (INH)” value [3] was “Dose-dependent effect”, the inhibition at 10 min [5] was 50% and the IC50 [4] was 5.99 µM.
For `COCCOCCOCCOc1cc2c(cc1OC)CN(Cc1ccc(-c3ccc(C(=O)OC)c(NC(=O)c4ccc5ncccc5c4)c3)cc1)CC2`, the half-life at 3000 µM [1] was 24 h, the Emax at 2 h [2] was 67% and the IC50 [3] was 0.237 µM. It also gave an IC50 [4] of 18 µM.
`COc1ccc2c3c([nH]c2c1)[C@H](C=C(C)C)N1C(=O)[C@@H]2CCCN2C(=O)[C@@H]1C3` [FUMITREMORGIN] gave an Emax at 2 h [2] of 100% and an IC50 [3] of 0.731 µM.
Work on `COC(=O)c1ccc(-c2ccc(CCN3CCc4cc(OC)c(OC)cc4C3)cc2)cc1NC(=O)c1ccc2ccccc2n1` yielded a half-life at 3000 µM [1] of 24 h, an Emax at 2 h [2] of 126% and an IC50 [3] of 3.21 µM. For the same compound, the “inhibition (INH)” value [6] was “Not Active”.
For `COCCOCCOCCOc1cc2c(cc1OC)CCN(CCc1ccc(-c3ccc(C(=O)OC)c(NC(=O)c4ccc5ccccc5n4)c3)cc1)C2`, the half-life at 3000 µM [1] was 24 h, the Emax at 2 h [2] was 98% and the IC50 [3] was 0.76 µM. It also gave an inhibition at 10 min [5] of 50% and an IC50 [4] of 5.42 µM.
Work on `COCCOCCOCCOc1cc2c(cc1OC)CN(Cc1ccc(-c3ccc(C(=O)OC)c(NC(=O)c4ccc5ccccc5n4)c3)cc1)CC2` yielded a half-life at 3000 µM [1] of 24 h, an Emax at 2 h [2] of 114% and an IC50 [3] of 1.03 µM. For the same compound, the “inhibition (INH)” value [6] was “Not Active”.
For `COC(=O)c1ccc(-c2ccc(CN3CCc4ccccc4C3)cc2)cc1NC(=O)c1ccc2ncccc2c1`, the half-life at 3000 µM [1] was 24 h, the Emax at 2 h [2] was 94% and the IC50 [3] was 0.641 µM. It also gave an IC50 [4] of 4.49 µM.
